Legend:
CYP3A4 = CYP3A4 inactivation in human liver microsomes; cited from earlier work
recombinant CYP2B6 = target: T1, recombinant CYP2B6 (Homo sapiens, UniProt P20813); experiment: Glutathione trapping and metabolite formation with recombinant CYP2B6; format: in vitro ADME; details: recombinant CYP2B6 100 pmol/mL, 1 mM GSH, 60 min
T1 sequence (P20813 1-491): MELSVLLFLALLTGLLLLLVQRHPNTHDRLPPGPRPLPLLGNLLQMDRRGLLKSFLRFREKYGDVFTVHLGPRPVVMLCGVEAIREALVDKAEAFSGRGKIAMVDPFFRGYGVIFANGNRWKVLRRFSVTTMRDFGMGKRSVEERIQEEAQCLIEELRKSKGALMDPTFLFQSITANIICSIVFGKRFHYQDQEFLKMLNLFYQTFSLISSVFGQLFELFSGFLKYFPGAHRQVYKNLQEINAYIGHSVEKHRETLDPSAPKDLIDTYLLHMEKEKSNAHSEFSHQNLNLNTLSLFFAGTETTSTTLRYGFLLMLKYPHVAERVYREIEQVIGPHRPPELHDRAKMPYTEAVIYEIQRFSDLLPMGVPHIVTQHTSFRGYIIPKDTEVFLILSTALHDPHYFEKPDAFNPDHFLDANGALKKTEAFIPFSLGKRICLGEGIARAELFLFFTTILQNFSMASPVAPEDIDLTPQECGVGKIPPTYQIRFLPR
Summary of the method: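 Test compound at 50 or 100 μM was incubated with recombinant CYP2B6 (100 pmol/mL) in 100 mM potassium phosphate pH 7.4, 3 mM MgCl2 and 1 mM reduced GSH. Reactions were started with NADPH-regenerating mix, with no-NADPH controls, for 60 min. Methanol stop contained 1 μM 4OH-MDZ internal standard. Samples were centrifuged 20 min at 2000 × g, 4 °C. Supernatants were analysed by LC-UV(280 nm)-MS for metabolites and GSH adducts.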

women = details: cited from earlier work

Cc1ccnc2c1NC(=O)c1cccnc1N2C1CC1 [NVP, Nevirapine]
GSH metabolite formation (recombinant CYP2B6): no GSH metabolite was detected
Increased risk for severe rash reactions in women (women): 7 fold

— publication PMC10583834 (Chemical Research in Toxicology, 2023)
